PubChem BioAssay
Activity calls are given as the source filed them.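 Rule for the calls, unless noted: active = viability loss from added drug above about 55%, and viability with drug at most 40%, in both replicates (limit read from the data, passing the limit was not always enough); inconclusive = both conditions met in only one replicate; inactive = neither replicate meets both conditions.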

How the values were obtained:
[1] = reduced viability of SK-BR-3 breast cancer cells – cell-based, 24 h, human, pilot screen (AID 572;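 active = viability at or below 10% of carrier control in both of two separate runs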;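 note: compound exposure lasted between 18 and 24 h rather than exactly 24 h; 100% = carrier-treated control wells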); settings: SK-BR-3 viability, CellTiter-Glo luminescence, at 10 µM, stronger effect = lower value
[2] = HUVEC growth inhibition – cell-based, human, primary screen (AID 575;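 active = viability at or below 30% in both replicate assays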;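 note: 100% = median of untreated cell wells with 0.1% DMSO on each plate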); settings: HUVEC proliferation, CellTiter-Glo luminescence, 72 h; at 10 µM; stronger effect = lower value
Method in brief: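 Test system – primary HUVEC, no more than 12 passages · Dosing – one dose, 10 µM final, 0.1% DMSO · Times – 72 h treatment at 37 °C · Measured by – ATP-based CellTiter-Glo luminescent read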

[3] = H69AR cell proliferation blockers – human, duplicate replicates, primary screen (AID 580;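 active = viability at or under a set limit in both replicates, limit being median viability minus 3 SD, cut at about 48% in these data, passing the limit was not always enough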;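 note: 100% = mean luminescence of untreated wells and 0% = no signal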); settings: H69AR lung tumor cells viability, ATP luminescence, 72 h; at 10 µM; stronger effect = lower value
[4] = MRP1 drug-resistance reversers in H69AR cells – cell-based, doxorubicin co-treatment, pilot screen (AID 601); settings: CellTiter-Glo, 72 h, at 10 µM; for differential viability (reversal): stronger effect = higher value
[5] = yeast transport mutant growth inhibition pilot in 384-well plates, post-Golgi transport modulator project (AID 636; in the data active = inhibition above about 31%); settings: absorbance 615 nm, about 18 h, stronger effect = higher value
[6] = growth suppression of yeast trafficking mutant, preliminary HTS, modulators of trafficking downstream of Golgi apparatus project, 1536-format plate, OD 615 nm (AID 637; in the data active = inhibition above about 30%); settings: yeast transport mutant growth, absorbance 615 nm, 18 h; stronger effect = higher value
[7] = H69AR cells + 2 uM doxorubicin, measured here: viability with 2 uM doxorubicin, stronger effect = lower value
[8] = H69AR cells, compound alone cytotoxicity

Row | Structure (SMILES) | viability [1] | viability [2] | viability [3] | differential viability (reversal) ([4]; H69AR cells + 2 uM doxorubicin) | viability [4, 7] | viability [4, 8] | inhibition [5] | inhibition [6]
1 | Cc1nc2ccccc2c(=O)n1NC(=O)Nc1ccccc1 | 111% (inactive) | 95.1% (inactive) | 107% (inactive) | 10.6% (inactive) | 96% | 107% | -1.2% (inactive) | -1.82% (inactive)
2 | CCOC(=O)C1C2C=CC3(CN(Cc4ccco4)C(=O)C13)O2 (stereo unspecified) | 97% (inactive) | 95.6% (inactive) | 96.5% (inactive) | 6.86% (inactive) | 89.7% | 96.5% | -6.99% (inactive) | 1.45% (inactive)
3 | CNC(=O)NCCN1CCCC1=O | 110% (inactive) | 112% (inactive) | 102% (inactive) | 14.5% (inactive) | 87.5% | 102% | -5% (inactive) | -3.09% (inactive)
4 | Cc1cc(C(=O)CSc2nnc(-c3ccccc3)n2C)c(C)n1C | 83% (inactive) | 107% (inactive) | 95.5% (inactive) | -3% (inactive) | 98.5% | 95.5% | 1.78% (inactive) | 0.73% (inactive)
5 | CCOC(=O)c1ccc(N(CC(=O)NC2CCCC2)C(=O)CNC(=O)c2ccco2)cc1 | 90% (inactive) | 95.4% (inactive) | 93.9% (inactive) | 1.51% (inactive) | 92.4% | 93.9% | 0.13% (inactive) | -2.46% (inactive)
6 | CC(C)C(=O)N1CCN(c2nc(-c3ccccc3)c3c(c2C#N)CCCC3)CC1 | 103% (inactive) | 74.5% (inactive) | 89.2% (inactive) | 11.5% (inactive) | 77.7% | 89.2% | 8.51% (inactive) | 5.09% (inactive)
7 | CCOC(=O)c1cnc(SC2CC(=O)N(c3ccc(OC)c(OC)c3)C2=O)nc1N (stereo unspecified) | 121% (inactive) | 101% (inactive) | 111% (inactive) | 14% (inactive) | 96.8% | 111% | -0.55% (inactive) | 1.13% (inactive)
8 | c1coc(CN2CN=C(Nc3nc4ccccc4s3)NC2)c1 | 91% (inactive) | 115% (inactive) | 96.4% (inactive) | -0.14% (inactive) | 96.5% | 96.4% | -2.3% (inactive) | -4.18% (inactive)
9 | O=C(CCN1C(=O)c2ccccc2C1=O)N1CCN(C(=O)c2ccccc2)CC1 | 106% (inactive) | 108% (inactive) | 101% (inactive) | 8.3% (inactive) | 92.3% | 101% | -3.25% (inactive) | 4.59% (inactive)
10 | CCc1nn(CC(=O)N2CCN(Cc3ccc4c(c3)OCO4)CC2)c(=O)c2cc3occc3n12 | 87% (inactive) | 100% (inactive) | 91.8% (inactive) | -2.36% (inactive) | 94.2% | 91.8% | 0.14% (inactive) | -4.55% (inactive)
11 | CCN(C(=O)c1c(OC)cccc1OC)c1nnc(-c2cccnc2)s1 | 95% (inactive) | 87.7% (inactive) | 92.7% (inactive) | 1.89% (inactive) | 90.8% | 92.7% | -5.81% (inactive) | -7.82% (inactive)
12 | COC(=O)C1=C(C)NC(C)=C(C(=O)OC)C1C(=O)OC1CCCCC1=O (stereo unspecified) | 89% (inactive) | 105% (inactive) | 97.3% (inactive) | 3.25% (inactive) | 94% | 97.3% | -4.46% (inactive) | -0.49% (inactive)
